System: not listed separately
Test: Inhibition of calf tubulin polymerization
Parameters: species or system Bos taurus
Conditions: not given
Procedure, shortened: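 Tubulin purified from calf brain; polymerization followed turbidimetrically at 350 nm. IC50 obtained from the data by nonlinear regression.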
For COc1cc([N+](=O)[O-])c(/C=C\c2cc(OC)c(OC)c(OC)c2)cc1[N+](=O)[O-], the IC50 was greater than 40 µM. COc1cc(/C=C/c2cc([N+](=O)[O-])c(OC)c([N+](=O)[O-])c2)cc(OC)c1OC gave an IC50 greater than 40 µM. Compound COc1cc(/C=C/c2ccc(OC)c([N+](=O)[O-])c2[N+](=O)[O-])cc(OC)c1OC has an IC50 greater than 40 µM. With COc1cc([N+](=O)[O-])c(/C=C/c2cc(OC)c(OC)c(OC)c2)cc1[N+](=O)[O-] the IC50 was greater than 40 µM. Compound COc1cc(/C=C\c2cc([N+](=O)[O-])c(OC)c([N+](=O)[O-])c2)cc(OC)c1OC has an IC50 of 7.4 µM. Work on COc1cc(/C=C\c2cc(NC(=O)[C@@H](N)CO)c(OC)c(NC(=O)[C@@H](N)CO)c2)cc(OC)c1OC yielded an IC50 greater than 40 µM. For COc1ccc(/C=C\c2cc(OC)c(OC)c(OC)c2)c(N)c1N, the IC50 was 1.8 µM. In the case of COc1cc(N)c(/C=C\c2cc(OC)c(OC)c(OC)c2)cc1N, the IC50 is reported as 14.1 µM. Compound COc1ccc(/C=C\c2cc(OC)c(OC)c(OC)c2)c(O)c1O [COMBRETASTATIN A-1] has an IC50 of 1.9 µM.

System: BXPC-3
Test: Cytotoxicity against human BXPC3 cells after 48 hrs by SRB assay
Format: functional
Conditions: Homo sapiens, BXPC-3, 48 h
Procedure, shortened: (§1)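 Cells grown in RPMI1640 with 5% fetal bovine serum were seeded and incubated 24 h, then exposed to serial dilutions for 48 h. Plates were fixed with trichloroacetic acid, stained with sulforhodamine B and read by plate reader. GI50 is the concentration giving a 50% reduction in net protein increase, calculated from optical density data.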
In the case of COc1cc([N+](=O)[O-])c(/C=C\c2cc(OC)c(OC)c(OC)c2)cc1[N+](=O)[O-], the GI50 is reported as 3.6 µM. With COc1cc(/C=C/c2cc([N+](=O)[O-])c(OC)c([N+](=O)[O-])c2)cc(OC)c1OC the GI50 was greater than 10 µM. For COc1cc(/C=C/c2ccc(OC)c([N+](=O)[O-])c2[N+](=O)[O-])cc(OC)c1OC, the GI50 was greater than 10 µM. Compound COc1cc([N+](=O)[O-])c(/C=C/c2cc(OC)c(OC)c(OC)c2)cc1[N+](=O)[O-] has a GI50 greater than 10 µM. COc1cc(/C=C\c2cc([N+](=O)[O-])c(OC)c([N+](=O)[O-])c2)cc(OC)c1OC gave a GI50 of 0.79 µM. COc1ccc(/C=C\c2cc(OC)c(OC)c(OC)c2)c(N)c1N gave a GI50 of 0.014 µM. Work on COc1cc(N)c(/C=C\c2cc(OC)c(OC)c(OC)c2)cc1N yielded a GI50 of 1 µM. In the case of COc1ccc(/C=C\c2cc(OC)c(OC)c(OC)c2)cc1O [COMBRETASTATIN A4], the GI50 is reported as 0.39 µM. With COc1ccc(/C=C\c2cc(OC)c(OC)c(OC)c2)c(O)c1O [COMBRETASTATIN A-1] the GI50 was 4.4 µM.

System: MCF7
Test: Cytotoxicity against human MCF7 cells after 48 hrs by SRB assay
Format: functional
Conditions: Homo sapiens, MCF7, 48 h
Procedure, shortened: as §1
Compound COc1cc([N+](=O)[O-])c(/C=C\c2cc(OC)c(OC)c(OC)c2)cc1[N+](=O)[O-] has a GI50 of 2.3 µM. COc1cc(/C=C/c2cc([N+](=O)[O-])c(OC)c([N+](=O)[O-])c2)cc(OC)c1OC gave a GI50 greater than 10 µM. Compound COc1cc(/C=C/c2ccc(OC)c([N+](=O)[O-])c2[N+](=O)[O-])cc(OC)c1OC has a GI50 greater than 10 µM. For COc1cc([N+](=O)[O-])c(/C=C/c2cc(OC)c(OC)c(OC)c2)cc1[N+](=O)[O-], the GI50 was 2.5 µM. For COc1cc(/C=C\c2cc([N+](=O)[O-])c(OC)c([N+](=O)[O-])c2)cc(OC)c1OC, the GI50 was 0.41 µM. In the case of COc1ccc(/C=C\c2cc(OC)c(OC)c(OC)c2)c(N)c1N, the GI50 is reported as 0.011 µM. In the case of COc1cc(N)c(/C=C\c2cc(OC)c(OC)c(OC)c2)cc1N, the GI50 is reported as 0.61 µM.

System: SF-268
Test: Cytotoxicity against human SF268 cells after 48 hrs by SRB assay
Format: functional
Conditions: Homo sapiens, SF-268, 48 h
Procedure, shortened: as §1
Work on COc1cc([N+](=O)[O-])c(/C=C\c2cc(OC)c(OC)c(OC)c2)cc1[N+](=O)[O-] yielded a GI50 of 2.8 µM. COc1cc(/C=C/c2cc([N+](=O)[O-])c(OC)c([N+](=O)[O-])c2)cc(OC)c1OC gave a GI50 greater than 10 µM. Work on COc1cc(/C=C/c2ccc(OC)c([N+](=O)[O-])c2[N+](=O)[O-])cc(OC)c1OC yielded a GI50 greater than 10 µM. In the case of COc1cc([N+](=O)[O-])c(/C=C/c2cc(OC)c(OC)c(OC)c2)cc1[N+](=O)[O-], the GI50 is reported as 1.7 µM. For COc1cc(/C=C\c2cc([N+](=O)[O-])c(OC)c([N+](=O)[O-])c2)cc(OC)c1OC, the GI50 was 0.68 µM. Compound COc1ccc(/C=C\c2cc(OC)c(OC)c(OC)c2)c(N)c1N has a GI50 of 0.011 µM. Compound COc1cc(N)c(/C=C\c2cc(OC)c(OC)c(OC)c2)cc1N has a GI50 of 0.55 µM.

System: NCI-H460
Test: Cytotoxicity against human NCIH460 cells after 48 hrs by SRB assay
Format: functional
Conditions: Homo sapiens, NCI-H460, 48 h
Procedure, shortened: as §1
COc1cc([N+](=O)[O-])c(/C=C\c2cc(OC)c(OC)c(OC)c2)cc1[N+](=O)[O-] gave a GI50 of 3.5 µM. In the case of COc1cc(/C=C/c2cc([N+](=O)[O-])c(OC)c([N+](=O)[O-])c2)cc(OC)c1OC, the GI50 is reported as greater than 10 µM. COc1cc(/C=C/c2ccc(OC)c([N+](=O)[O-])c2[N+](=O)[O-])cc(OC)c1OC showed a GI50 greater than 10 µM. With COc1cc([N+](=O)[O-])c(/C=C/c2cc(OC)c(OC)c(OC)c2)cc1[N+](=O)[O-] the GI50 was greater than 10 µM. Compound COc1cc(/C=C\c2cc([N+](=O)[O-])c(OC)c([N+](=O)[O-])c2)cc(OC)c1OC has a GI50 of 0.37 µM. In the case of COc1ccc(/C=C\c2cc(OC)c(OC)c(OC)c2)c(N)c1N, the GI50 is reported as 0.009 µM. Compound COc1cc(N)c(/C=C\c2cc(OC)c(OC)c(OC)c2)cc1N has a GI50 of 0.38 µM. COc1ccc(/C=C\c2cc(OC)c(OC)c(OC)c2)cc1O [COMBRETASTATIN A4] gave a GI50 of 0.0006 µM. For COc1ccc(/C=C\c2cc(OC)c(OC)c(OC)c2)c(O)c1O [COMBRETASTATIN A-1], the GI50 was 0.74 µM.

System: KM-20L2
Test: Cytotoxicity against human KM20L2 cells after 48 hrs by SRB assay
Format: functional
Conditions: Homo sapiens, KM-20L2, 48 h
Procedure, shortened: as §1
In the case of COc1cc([N+](=O)[O-])c(/C=C\c2cc(OC)c(OC)c(OC)c2)cc1[N+](=O)[O-], the GI50 is reported as 4.6 µM. COc1cc(/C=C/c2cc([N+](=O)[O-])c(OC)c([N+](=O)[O-])c2)cc(OC)c1OC showed a GI50 greater than 10 µM. With COc1cc(/C=C/c2ccc(OC)c([N+](=O)[O-])c2[N+](=O)[O-])cc(OC)c1OC the GI50 was greater than 10 µM. COc1cc([N+](=O)[O-])c(/C=C/c2cc(OC)c(OC)c(OC)c2)cc1[N+](=O)[O-] gave a GI50 greater than 10 µM. With COc1cc(/C=C\c2cc([N+](=O)[O-])c(OC)c([N+](=O)[O-])c2)cc(OC)c1OC the GI50 was 0.52 µM. With COc1ccc(/C=C\c2cc(OC)c(OC)c(OC)c2)c(N)c1N the GI50 was 0.019 µM. With COc1cc(N)c(/C=C\c2cc(OC)c(OC)c(OC)c2)cc1N the GI50 was 0.44 µM. In the case of COc1ccc(/C=C\c2cc(OC)c(OC)c(OC)c2)cc1O [COMBRETASTATIN A4], the GI50 is reported as 0.34 µM. COc1ccc(/C=C\c2cc(OC)c(OC)c(OC)c2)c(O)c1O [COMBRETASTATIN A-1] showed a GI50 of 0.061 µM.

System: DU-145
Test: Cytotoxicity against human DU145 cells after 48 hrs by SRB assay
Format: functional
Conditions: Homo sapiens, DU-145, 48 h
Procedure, shortened: as §1
COc1cc([N+](=O)[O-])c(/C=C\c2cc(OC)c(OC)c(OC)c2)cc1[N+](=O)[O-] showed a GI50 of 5.5 µM. COc1cc(/C=C/c2cc([N+](=O)[O-])c(OC)c([N+](=O)[O-])c2)cc(OC)c1OC gave a GI50 greater than 10 µM. COc1cc(/C=C/c2ccc(OC)c([N+](=O)[O-])c2[N+](=O)[O-])cc(OC)c1OC gave a GI50 greater than 10 µM. COc1cc([N+](=O)[O-])c(/C=C/c2cc(OC)c(OC)c(OC)c2)cc1[N+](=O)[O-] gave a GI50 greater than 10 µM. COc1cc(/C=C\c2cc([N+](=O)[O-])c(OC)c([N+](=O)[O-])c2)cc(OC)c1OC gave a GI50 of 0.26 µM. Work on COc1ccc(/C=C\c2cc(OC)c(OC)c(OC)c2)c(N)c1N yielded a GI50 of 0.012 µM. With COc1cc(N)c(/C=C\c2cc(OC)c(OC)c(OC)c2)cc1N the GI50 was 0.33 µM. COc1ccc(/C=C\c2cc(OC)c(OC)c(OC)c2)cc1O [COMBRETASTATIN A4] gave a GI50 of 0.0008 µM. Compound COc1ccc(/C=C\c2cc(OC)c(OC)c(OC)c2)c(O)c1O [COMBRETASTATIN A-1] has a GI50 of 0.17 µM.

Source: ChEMBL document CHEMBL1144850, “Combretastatin dinitrogen-substituted stilbene analogues as tubulin-binding and vascular-disrupting agents” (J Nat Prod, 2008)
